Data published in ChEMBL document CHEMBL4513216, “Probing the Open Global Health Chemical Diversity Library for Multistage-Active Starting Points for Next-Generation Antimalarials” (ACS Infect Dis, 2020).

experiment: Toxicity liver stage against HepG2, at 10uM; assay type: cell-based; parameters: test concentration 10 uM, cell line HepG2-A16-CD81EGFP; conditions: human, HepG2-A16-CD81EGFP cells; read-out: INHIBITION
How it was run: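 Uninfected HepG2-A16-CD81EGFP cells, 3 × 10^3 per well, 1536-well, plated on prespotted compound at 10 μM final, parasite-free screening media added to match infected plates; puromycin 10 μM positive, DMSO 0.5% negative; run in parallel with 48 h PbLuc assay at 37 °C, 5% CO2; viability by CellTiter-Glo luminescence, normalized to controls.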

SMILES	cytotoxicity at 10 µM
CCCSc1ncc(C2CC(=O)NCc3nc4ccccn4c32)cn1 (centres undefined)	-6.53%
c1ccc(Cn2cc3c(n2)C(COCC2CC2)OCC3)nc1 (centres undefined)	-6.63%
CSCc1noc(CN2CCC3(CC2)CC(=O)N(CC=C(C)C)C3)n1	-0.589%
Cn1cc(CNCCNc2ncc(Cl)cc2Cl)cn1	-6.42%
Cc1nc(-c2nnc[nH]2)sc1C(=O)N1CCCC1Cn1cccn1 (centres undefined)	11.8%
CC(=O)N1CCC2(CC1)c1ncc(-c3ccc(F)cc3)n1CCN2C	-101%
COc1ccc(OC)c(-n2c(COC(C)C)n[nH]c2=O)c1	7.78%
CCN1CCN(C2CCN(Cc3noc(C4CC4)n3)CC2)C1=O	-8.69%
Cc1ccc(C)c(SCC(=O)Nc2cccc(C(=O)N(C)C)n2)c1	-9.9%
CC(=O)c1cnc(N(C)Cc2cnc3ccccc3n2)nc1C	2.4%
CNc1nc(C(=O)N2CCN(c3ccc(Cl)c(Cl)c3)CC2)cs1	13.9%
CN(C)C(=O)N1CCc2ccc(=O)[nH]c2CC1	5.39%
Cc1occc1C(=O)N1CCCC(c2nncn2C)C1 (centres undefined)	-16%
COCC1CC2(CCN(Cc3nc(C)cs3)CC2)CO1 (centres undefined)	-111%
COCC(=O)N1CCc2ncc(Cn3cncn3)n2CC1	-81%
c1cncc(CCc2nc(C3CC3)nn2-c2ccc3c(c2)OCCO3)c1	-0.833%
COCC[C@]1(O)CCN(c2ncc(Cl)cc2F)C[C@H]1C	12.8%
CC(C)OC(=O)c1ccc(Cl)c(NC(=O)NCCN2CCOCC2)c1	-54.4%
O=C(O)[C@@H]1CN(C(=O)CN2CCCCCC2)C[C@H]1c1ccccc1	4.97%
O=S(=O)(CCN1CCN(c2ccccc2O)CC1)c1ccc(Br)cc1	10.7%
CCc1c(NCc2ccncc2)cnn1CC(C)C	7.81%
Cc1cc(C)n(CC2CCCN2C(=O)CCc2cscn2)n1 (centres undefined)	-10.4%

SMILES	cytotoxicity at 10 µM
N#Cc1ccc(N2CCN(C(=O)c3cc(C4CC4)[nH]n3)CC2)c(F)c1	1.94%
Fc1cccc(N2CCCC3(C2)CN(c2cnccn2)CCO3)c1 (centres undefined)	8.49%
NC(=O)C1CN(C(=O)NCC2(c3ccc(F)cc3)CCC2)CCO1 (centres undefined)	-5.07%
Cc1cc(C)c(Cn2cncn2)cc1CN1CCC(CN)C1 (centres undefined)	-11.3%
CN(C)CCN(Cc1ccccn1)C(=O)Nc1cccc(F)c1	8.94%
Cc1cccc(CO[C@H]2CN(c3nnc(C)s3)[C@@H]3CCCO[C@H]23)n1	4.47%
CCS(=O)(=O)c1ccc2c(c1)OCCO2	-1.38%
COc1ccc(COCC(O)CNC(=O)c2cc(C)no2)cc1 (centres undefined)	0.742%
CCc1nc2ccccc2c(=O)n1CC1(O)CCN(S(C)(=O)=O)CC1	-3.5%
CC(C(=O)NCc1ccc(F)cc1)N(C)CCN1CCOCC1 (centres undefined)	0.247%
CC(C)(O)CN1CCN(C(=O)COCC2CC2)CC1	-9.17%
CCCS(=O)(=O)NCCc1ncc(C)s1	-9.31%
O=C([C@@H]1C[C@@H]2CCN(C3CCOCC3)C[C@H]2O1)N1CCCC1	4.5%
CC(C)CC(NC(=O)OC(C)(C)C)C(N)=O (centres undefined)	3.29%
COc1ccc(CNC(=O)c2cc3c(nc2O)CCC(C)C3)cc1 (centres undefined)	-6.1%
CCc1sc(C(=O)N2CCC(Nc3ccc(C)nn3)CC2)cc1C	1.86%
O=C1CC(N(C(=O)c2ccccc2Br)C2CC2)C(=O)N1 (centres undefined)	10.3%
CS(=O)(=O)N1CCCCC12CCN(c1nncs1)CC2	10.6%
CC(C)c1nc(CN(C)C(=O)c2ccc3c(c2)OCO3)cs1	-1.1%
COc1cccc(-c2n[nH]cc2-c2nc(CN3CCCC3)no2)c1	-23.2%
O=C(Nc1ccc(-c2cscn2)cc1)C1CCCN(Cc2ccon2)C1 (centres undefined)	0.414%
NC(=O)c1cn[nH]c1C1CCCN1C(=O)c1ccccn1 (centres undefined)	0.893%

SMILES	cytotoxicity at 10 µM
O=C(NCCn1ccc(-c2ccccn2)n1)C1CC1	7.49%
CN1CCN(c2cc(CNC(=O)c3cccnc3O)ccn2)CC1	-5.42%
Cc1nc(C)n(CC2CCCCN2CCOc2cccc(C#N)c2)n1 (centres undefined)	-10%
Cc1noc([C@@H]2CC[C@@H]3[C@@H](CCN3S(=O)(=O)c3ccccc3)O2)n1	2.43%
Cn1cc(CCC(=O)N2CCCC(n3cncn3)C2)cn1 (centres undefined)	-15.1%
CO[C@H]1CN(C(=O)c2ccc3oc(C)cc3c2)C[C@@]12CCCO2	-6.14%
Cc1nc(CN2CCCC(Nc3ncnc4ccccc34)C2)no1 (centres undefined)	50%
O=C(c1ccco1)N1CCN2C[C@H](Oc3cncnc3)C[C@H]2C1	-2.97%
COCCN1C[C@@H]2COC[C@@H](CC(=O)NCc3cccnc3)[C@@H]2C1	12%
CCc1nc(C2CCCN2C(=O)c2ccc3c(c2)COC3)no1 (centres undefined)	-14.4%
COc1ccc([C@@H]2CN(C(=O)CS(C)(=O)=O)C[C@H]2NC(C)=O)cc1	0.541%
Cc1cc(-c2noc(C3CCS(=O)(=O)C3)n2)ccc1F (centres undefined)	8.22%
O=S(=O)(c1ccccc1)N1CCCN(CCCn2ccnc2)CC1	-9.17%
CCOc1ccc(CCCC(=O)N2CCC(c3nnn[nH]3)CC2)cc1C	-3.57%
COCC1CC2(CCN(Cc3nccs3)CC2)CN1Cc1ccccn1 (centres undefined)	-98.4%
Cc1nc(CNC(=O)NC2CCCN(c3ncccn3)C2)cs1 (centres undefined)	-140%
CCn1nc(C)c2nnn(CC(=O)Nc3ccc(C)cc3)c(=O)c21	8.49%
O=C1COC2(COCCN(Cc3ccsc3)C2)CN1c1ccoc1 (centres undefined)	-73.5%
O=c1[nH]c2cn(-c3cccc(F)c3)c(=O)n2n1Cc1ccc(Cl)cc1	8.53%
CC(C)OCCCNC(=O)Nc1cccc2ncccc12	2.96%
CCO[C@@H]1CC[C@H]2[C@H]1OCCN2C(=O)c1ccc(OC)c(F)c1	15.7%
COc1ccc(F)cc1-c1nc2c([nH]1)c(C1CC1)nn2C	-2.18%

SMILES	cytotoxicity at 10 µM
O=C(CCN1CCCCO1)N1CCC(CO)(CCc2ccccc2)CC1	9.71%
CC(C)N1CC[C@@H]2OC[C@H](C(=O)Nc3cccnc3)C[C@@H]2C1	15.7%
CCCn1nnnc1CN(c1ccc(N2CCOCC2)cc1)C(C)C	6.8%
CC(c1ccco1)n1cc(-c2cc(CN3CCCC3)cs2)nn1 (centres undefined)	-23.6%
O=C(Cc1cccc(F)c1F)NS(=O)(=O)c1ccc(Cl)cc1F	-6.11%
CN(Cc1ccccc1)C(=O)c1nc(S(C)(=O)=O)n2ccccc12	-7.36%
O=C(c1ccccn1)N1CCN(c2ccc(-n3cccc3)nn2)CC1	-13.7%
CC(=O)Nc1ncc(S(=O)(=O)Nc2ccc(F)cc2)s1	0.976%
O=C(O)c1cc(-c2ccncc2F)cc(S(=O)(=O)N2CCCCCC2)c1	-0.2%
CNc1nc(CNC(=O)Nc2cc(Cl)ccc2F)cs1	-6.95%
Cc1cccc(C2(O)CCN(C(=O)c3ccc(N(C)C)cc3)CC2)c1C	-2.96%
CO[C@@H]1CO[C@@]2(CCN(C(=O)COc3ccccc3C)C2)C1	9.95%
COCCN1CCN(C(=O)C(c2cccc(F)c2)N(C)C)CC1 (centres undefined)	9.63%
Cn1cc(C(=O)Nc2cccc(F)c2)ccc1=O	-9.66%
Cc1ccc(C(=O)N2C[C@@H]3OCCN(C(C)C)[C@@H]3C2)cn1	-81.7%
Cn1ncc(C2CC(=O)NCc3nc4ccccn4c32)c1C1CC1 (centres undefined)	6.9%
Cn1nnnc1SCCNC(=O)C1CCN(C(=O)C2CCCC2)CC1	-11.8%
c1ccc(CN2CCOC3(CCN(c4ncccn4)CC3)C2)nc1	-2.42%
CC(NCc1ccc(OCc2nccn2C)cc1)c1cccnc1 (centres undefined)	-4.47%
CSCC(=O)N[C@H]1CN(CC2CCOCC2)C[C@@H]1c1ccccc1	-3.97%
CC1(C)Cc2ccc(C(=O)NC3CCOCC3)c(O)c2O1	-7.92%
CN(C)S(=O)(=O)N1CCC[C@]2(C[C@@H](Oc3ccccn3)CO2)C1	-2.31%

SMILES	cytotoxicity at 10 µM
Cc1c(C(=O)N2CCCC2c2cnn(C)c2)nnn1-c1ccccc1 (centres undefined)	-11.4%
O=C(c1cccnc1N1CCOC(c2ccc(F)cc2)C1)N1CCCC1 (centres undefined)	8.04%
CN1C[C@@H](C(=O)N2CCCOCC2)[C@@]2(CCc3ccccc3C(=O)N2)C1	8.64%
CCOC(=O)NC(CNC(=O)c1cccc(C)n1)CC(C)C (centres undefined)	6.17%
COCCn1cnc(-c2cc(C(=O)NC(C)C)c3ccccn23)c1	-1.03%
COCc1nc(C(=O)NS(=O)(=O)c2cc(F)ccc2F)cs1	-2.22%
c1cnc(OCc2nnc3n2CCN(CC2CC2)C3)nc1	-1.93%
CN(C)Cc1cccc(-c2cccnc2C(=O)NCC2CC2)c1	1.59%
Cc1noc(C)c1NC(=O)NC1CCN(C(=O)OC(C)(C)C)CC1	4.77%
Cn1ncc2c1NC(=O)CC2c1c(F)cccc1Cl (centres undefined)	46.1%
O=S(=O)(C1CC1)N1CCC2(CCN(Cc3nccs3)CC2)CC1	7.67%
COCC1CN(C(C)=O)CCN(c2cc(C)ncn2)C1 (centres undefined)	4.96%
CSCCc1ccc(NC(=O)NCc2ccnc(N(C)C)c2)cc1	0.661%
COC(=O)CCC(=O)NC(C)Cc1ccccc1Br (centres undefined)	-6.66%
CN(C)C1COC2(CCN(C(=O)c3cccc(Cl)c3)CC2)C1 (centres undefined)	-7.81%
CCOCc1ncn2c1CN(S(=O)(=O)c1ccc(C)cc1)CC2	-0.602%
CNC(=O)c1ccc2c(c1)C1(CCN(CC(C)C)CC1)C(=O)N2	-2.56%
CN(Cc1nncn1C)C(=O)c1cc(COc2ccccc2)[nH]n1	9.23%
COc1ccc(C(=O)N2C[C@@H](C)[C@@](C)(O)C2)cc1N1CCOCC1	11.3%
CCCc1nc(CN(CC)C(=O)c2onc3ccccc23)no1	9.67%
CCN(CC)C(=O)CNC(=O)c1c[nH]c2ccc(OC)cc12	-0.527%
